From article PMC4501086 (Nature, 2014)
Where two headings read alike, the source gives them in different places.

Columns and labels:
72 protein kinases = experiment: KinaseProfiler assay; format: biochemical; details: at ≤ 10 μM
p110γ = p110γ (Homo sapiens, UniProt P48736); experiment: PI3K isoform inhibition, Ki and IC50; format: biochemical
4T1 tumour = experiment: 4T1 breast cancer model, orthotopic in mammary fat pad, oral PI-3065; format: in vivo, female WT BALB/c mice; details: 75 mg/kg daily per os
In short: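 Luciferase-labelled 4T1 cells (10^5) inoculated into the mammary/breast fat pad 12 h after the first oral dose of vehicle or test compound (75 mg/kg daily, 36 days). Tumour growth followed by luciferase imaging and caliper volume. Tumour weight and luciferase activity measured in tumours excised 35 days after inoculation. Metastasis incidence by H&E histology as % of tumour-bearing mice. Body weight change from day 0. Mann-Whitney test.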

4T1 cells = experiment: Proliferation of 4T1 cells in vitro; format: cell-based, mouse; details: 4 h treatment, washing, MTS staining after 48 h culture
p110α = p110α (Homo sapiens, UniProt P42336); experiment: PI3K isoform inhibition, Ki and IC50; format: biochemical
Chain of p110α (P42336 whole entry, species assumed, canonical isoform): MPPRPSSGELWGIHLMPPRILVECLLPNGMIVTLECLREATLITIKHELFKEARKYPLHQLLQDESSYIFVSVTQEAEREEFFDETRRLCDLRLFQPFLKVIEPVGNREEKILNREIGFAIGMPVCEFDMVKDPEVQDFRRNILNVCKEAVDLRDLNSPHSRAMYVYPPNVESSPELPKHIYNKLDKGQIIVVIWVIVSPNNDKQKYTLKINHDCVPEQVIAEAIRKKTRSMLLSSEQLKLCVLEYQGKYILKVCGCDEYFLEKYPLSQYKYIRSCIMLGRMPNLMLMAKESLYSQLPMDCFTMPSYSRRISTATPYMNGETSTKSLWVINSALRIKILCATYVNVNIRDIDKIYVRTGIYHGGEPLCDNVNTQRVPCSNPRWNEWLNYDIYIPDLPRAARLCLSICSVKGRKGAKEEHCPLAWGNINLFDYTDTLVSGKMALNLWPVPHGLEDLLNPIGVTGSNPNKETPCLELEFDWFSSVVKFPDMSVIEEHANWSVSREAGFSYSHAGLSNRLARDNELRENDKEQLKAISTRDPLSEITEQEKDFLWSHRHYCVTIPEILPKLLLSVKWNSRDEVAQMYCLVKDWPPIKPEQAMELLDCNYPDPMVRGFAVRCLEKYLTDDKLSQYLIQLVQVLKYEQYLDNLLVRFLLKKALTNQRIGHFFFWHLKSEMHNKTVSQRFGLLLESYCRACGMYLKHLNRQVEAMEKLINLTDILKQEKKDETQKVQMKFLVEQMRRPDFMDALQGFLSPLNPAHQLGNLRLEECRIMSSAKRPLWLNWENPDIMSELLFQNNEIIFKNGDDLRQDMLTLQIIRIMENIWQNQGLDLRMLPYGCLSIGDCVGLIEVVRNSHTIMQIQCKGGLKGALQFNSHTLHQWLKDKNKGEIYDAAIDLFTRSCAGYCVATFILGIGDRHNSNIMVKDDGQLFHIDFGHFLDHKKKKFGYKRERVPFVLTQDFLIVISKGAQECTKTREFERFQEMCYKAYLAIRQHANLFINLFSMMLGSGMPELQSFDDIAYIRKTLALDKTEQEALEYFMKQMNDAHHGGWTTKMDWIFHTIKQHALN
Chain of p110α (P27986 whole entry partner, species assumed, canonical isoform): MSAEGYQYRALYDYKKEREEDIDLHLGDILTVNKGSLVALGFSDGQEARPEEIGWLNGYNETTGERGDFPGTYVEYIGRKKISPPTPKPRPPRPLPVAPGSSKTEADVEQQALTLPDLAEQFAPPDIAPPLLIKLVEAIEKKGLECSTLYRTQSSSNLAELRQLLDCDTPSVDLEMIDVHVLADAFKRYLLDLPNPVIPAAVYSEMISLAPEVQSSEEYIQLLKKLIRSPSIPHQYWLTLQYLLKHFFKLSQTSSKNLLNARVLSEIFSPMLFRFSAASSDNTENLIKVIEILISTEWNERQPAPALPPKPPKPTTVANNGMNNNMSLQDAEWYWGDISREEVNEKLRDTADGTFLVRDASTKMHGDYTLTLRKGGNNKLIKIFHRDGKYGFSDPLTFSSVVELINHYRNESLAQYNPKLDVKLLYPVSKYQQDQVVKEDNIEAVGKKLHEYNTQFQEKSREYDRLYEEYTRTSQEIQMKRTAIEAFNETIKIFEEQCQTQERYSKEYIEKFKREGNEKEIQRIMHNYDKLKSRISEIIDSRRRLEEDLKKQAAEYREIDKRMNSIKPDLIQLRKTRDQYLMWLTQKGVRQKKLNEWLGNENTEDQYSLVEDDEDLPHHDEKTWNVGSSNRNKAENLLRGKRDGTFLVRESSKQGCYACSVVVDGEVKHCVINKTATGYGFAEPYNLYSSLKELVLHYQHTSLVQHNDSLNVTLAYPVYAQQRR

p110β = p110β (Homo sapiens, UniProt P42338); experiment: PI3K isoform inhibition, Ki and IC50; format: biochemical
Chain of p110β (P42338 whole entry, species assumed, canonical isoform): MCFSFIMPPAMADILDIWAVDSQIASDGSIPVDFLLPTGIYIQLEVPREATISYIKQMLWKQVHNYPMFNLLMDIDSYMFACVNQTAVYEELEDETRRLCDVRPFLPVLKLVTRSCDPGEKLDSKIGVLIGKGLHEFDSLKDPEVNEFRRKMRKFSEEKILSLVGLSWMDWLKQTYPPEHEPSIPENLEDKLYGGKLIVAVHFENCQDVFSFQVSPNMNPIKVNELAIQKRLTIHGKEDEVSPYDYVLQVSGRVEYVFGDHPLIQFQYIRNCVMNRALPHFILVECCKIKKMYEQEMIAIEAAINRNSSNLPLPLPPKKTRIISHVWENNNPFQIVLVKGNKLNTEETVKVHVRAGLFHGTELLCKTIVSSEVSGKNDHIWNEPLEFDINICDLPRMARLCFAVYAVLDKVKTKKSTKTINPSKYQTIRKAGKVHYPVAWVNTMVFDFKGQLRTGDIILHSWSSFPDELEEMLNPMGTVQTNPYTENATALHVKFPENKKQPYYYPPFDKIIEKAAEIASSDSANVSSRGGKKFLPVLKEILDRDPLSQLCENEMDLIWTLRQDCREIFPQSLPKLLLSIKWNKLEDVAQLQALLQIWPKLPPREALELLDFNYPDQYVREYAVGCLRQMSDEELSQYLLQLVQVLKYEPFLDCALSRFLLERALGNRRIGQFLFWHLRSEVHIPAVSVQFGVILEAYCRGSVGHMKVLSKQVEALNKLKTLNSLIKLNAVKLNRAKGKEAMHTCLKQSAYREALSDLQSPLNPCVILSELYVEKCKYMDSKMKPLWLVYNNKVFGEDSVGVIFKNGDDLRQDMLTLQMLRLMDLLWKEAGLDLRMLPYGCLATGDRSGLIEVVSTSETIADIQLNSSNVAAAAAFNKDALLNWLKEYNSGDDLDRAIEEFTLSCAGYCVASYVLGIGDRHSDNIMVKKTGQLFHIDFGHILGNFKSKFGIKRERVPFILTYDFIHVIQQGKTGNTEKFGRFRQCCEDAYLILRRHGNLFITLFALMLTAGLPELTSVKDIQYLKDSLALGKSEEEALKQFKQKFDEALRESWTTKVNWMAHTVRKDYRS
Chain of p110β (P27986 whole entry partner, species assumed, canonical isoform): as the sequence (P27986 whole entry partner, species assumed, canonical isoform) above

[1] = tested on: pancreatic ductal adenocarcinoma (PDAC); experiment: KPC model of pancreatic ductal adenocarcinoma, treatment of palpable disease; format: in vivo, KPC mice
In short: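 KPC mice (endogenous mutant KrasG12D and p53R172H in Pdx1+ pancreatic cells) developed palpable disease before vehicle or test compound (75 mg/kg) began. Read-outs were survival, macrometastases and pathology by H&E, Treg (% of CD4+) and CD44high cells (% of CD8+) in draining lymph nodes, and CD8+ cells (% of CD45+) in normal pancreas versus PDAC lesions. Mann-Whitney test.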

[2] = tested on: CD69 expression in anti-IgM stimulated whole blood; experiment: anti-IgM stimulated human whole blood, FACS for CD69; format: cell-based; details: read-out: anti-IgM stimulated whole blood CD69 expression IC50
p110δ = p110δ (Homo sapiens, UniProt O00329); experiment: PI3K isoform inhibition, Ki and IC50; format: biochemical
Chain of p110δ (O00329 whole entry, species assumed, canonical isoform): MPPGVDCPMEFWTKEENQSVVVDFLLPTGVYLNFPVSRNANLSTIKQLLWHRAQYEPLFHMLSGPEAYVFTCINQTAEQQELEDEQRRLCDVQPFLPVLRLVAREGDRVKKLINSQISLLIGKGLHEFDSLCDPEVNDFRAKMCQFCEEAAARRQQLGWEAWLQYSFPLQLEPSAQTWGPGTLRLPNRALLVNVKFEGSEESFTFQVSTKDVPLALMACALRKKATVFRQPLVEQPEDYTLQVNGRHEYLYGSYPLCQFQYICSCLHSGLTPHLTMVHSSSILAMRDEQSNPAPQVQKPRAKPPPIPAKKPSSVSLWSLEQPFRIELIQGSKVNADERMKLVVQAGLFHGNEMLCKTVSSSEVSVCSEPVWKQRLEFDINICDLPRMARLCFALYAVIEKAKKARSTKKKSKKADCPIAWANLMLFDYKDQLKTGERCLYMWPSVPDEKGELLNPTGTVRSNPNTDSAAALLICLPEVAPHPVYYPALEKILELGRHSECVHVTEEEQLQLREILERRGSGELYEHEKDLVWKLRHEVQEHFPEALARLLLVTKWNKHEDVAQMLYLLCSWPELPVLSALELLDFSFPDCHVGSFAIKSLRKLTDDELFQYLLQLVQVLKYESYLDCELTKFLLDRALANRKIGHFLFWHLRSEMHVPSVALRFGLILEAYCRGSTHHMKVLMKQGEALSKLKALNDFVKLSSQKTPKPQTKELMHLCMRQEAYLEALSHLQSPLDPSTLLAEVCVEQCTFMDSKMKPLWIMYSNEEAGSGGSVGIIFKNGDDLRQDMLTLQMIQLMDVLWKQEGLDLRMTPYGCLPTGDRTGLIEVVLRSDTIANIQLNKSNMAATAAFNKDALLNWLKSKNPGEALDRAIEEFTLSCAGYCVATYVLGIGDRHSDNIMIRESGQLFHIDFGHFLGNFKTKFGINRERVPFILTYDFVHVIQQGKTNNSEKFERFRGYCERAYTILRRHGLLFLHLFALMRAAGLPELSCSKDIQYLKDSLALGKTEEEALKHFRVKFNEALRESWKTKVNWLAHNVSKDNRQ
Chain of p110δ (P27986 whole entry partner, species assumed, canonical isoform): as the sequence (P27986 whole entry partner, species assumed, canonical isoform) above

[3] = tested on: chronic lymphocytic leukaemia (CLL) and non-Hodgkin's lymphoma; details: cited from earlier work
[4] = 36 consecutive days, 4T1 tumour-bearing mice
[5] = 75 mg/kg, treatment after palpable disease

Chain of p110γ (P48736 whole entry, species assumed, canonical isoform): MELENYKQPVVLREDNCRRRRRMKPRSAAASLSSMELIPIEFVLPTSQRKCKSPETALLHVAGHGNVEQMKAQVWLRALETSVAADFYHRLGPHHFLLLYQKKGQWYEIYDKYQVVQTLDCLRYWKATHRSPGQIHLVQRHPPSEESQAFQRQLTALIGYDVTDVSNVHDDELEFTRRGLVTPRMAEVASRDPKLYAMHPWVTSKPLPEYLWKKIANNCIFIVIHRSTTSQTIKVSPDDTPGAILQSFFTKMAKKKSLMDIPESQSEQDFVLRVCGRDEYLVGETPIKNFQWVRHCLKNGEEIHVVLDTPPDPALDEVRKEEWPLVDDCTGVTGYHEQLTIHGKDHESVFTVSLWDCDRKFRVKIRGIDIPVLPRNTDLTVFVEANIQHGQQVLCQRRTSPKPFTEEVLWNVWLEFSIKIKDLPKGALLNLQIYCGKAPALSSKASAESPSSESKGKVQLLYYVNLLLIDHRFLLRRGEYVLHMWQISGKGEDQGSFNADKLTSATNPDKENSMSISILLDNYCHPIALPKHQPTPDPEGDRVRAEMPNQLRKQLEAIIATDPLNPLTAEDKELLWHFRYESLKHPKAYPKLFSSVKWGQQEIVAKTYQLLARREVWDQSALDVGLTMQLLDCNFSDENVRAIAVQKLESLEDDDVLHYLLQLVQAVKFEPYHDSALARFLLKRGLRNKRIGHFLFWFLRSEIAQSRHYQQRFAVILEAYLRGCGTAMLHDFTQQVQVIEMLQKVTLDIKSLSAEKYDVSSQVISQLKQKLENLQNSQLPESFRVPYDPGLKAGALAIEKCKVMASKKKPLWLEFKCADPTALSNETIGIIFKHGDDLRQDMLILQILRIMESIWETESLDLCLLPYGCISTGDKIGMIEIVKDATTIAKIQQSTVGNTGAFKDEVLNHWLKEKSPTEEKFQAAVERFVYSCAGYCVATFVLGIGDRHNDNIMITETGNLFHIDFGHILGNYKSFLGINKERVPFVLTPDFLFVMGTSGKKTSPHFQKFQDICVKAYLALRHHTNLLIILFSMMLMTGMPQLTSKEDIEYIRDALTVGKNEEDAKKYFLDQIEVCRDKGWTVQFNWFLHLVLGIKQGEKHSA

Compound	activity against 72 protein kinases (72 protein kinases)	IC50 (p110γ)	Ki (p110γ)	body weight loss (4T1 tumour; [4])	tolerability of long-term administration (4T1 tumour; [4])	4T1 metastasis (4T1 tumour; 36 days)	4T1 tumour growth (4T1 tumour; 36 days)	in vitro growth inhibition of 4T1 cells (4T1 cells)	Ki (p110α)	IC50 (p110β)	Ki (p110β)	incidence of metastases and other disease-associated pathologies [1, 5]	survival of KPC mice [1, 5]	infiltrating CD8+ T cells in pancreatic lesions ([1]; 14 days after treatment)	levels of CD44high CD8+ lymphocytes in the draining lymph nodes ([1]; after 7 days of treatment)	relative abundance of peripheral Treg in lymph nodes ([1]; after 7 days of treatment)	IC50 ([2]; Homo sapiens)	Ki (p110δ)	therapeutic impact in patients [3]	IC50 ([2]; human whole blood, anti-IgM, FACS for CD69)
Fc1ccc2[nH]ccc2c1-c1nc(N2CCOCC2)c2sc(CN3CCN(CC4CC4)CC3)cc2n1 [PI-3065]	No significant activity	> 10000 nM	940 nM	did not induce weight loss	well-tolerated	suppressed	suppressed	not growth-inhibited	110 nM	600 nM	130 nM	reduced	prolonged survival	relatively more	higher levels	reduced	38 nM	1.5 nM	–	–
CC[C@H](Nc1ncnc2[nH]cnc12)c1nc2cccc(F)c2c(=O)n1-c1ccccc1 [Idelalisib]	–	–	–	–	–	–	–	–	–	–	–	–	–	–	–	–	60 nM	–	impressive therapeutic impact	–
Cc1ccccc1-n1c(Cn2cnc3c(N)ncnc32)nc2cccc(C)c2c1=O [IC87114]	–	–	–	–	–	–	–	–	–	–	–	–	–	–	–	–	–	–	–	3500 nM
